Assay results published in ChEMBL document CHEMBL1144139, “Immunosuppressive diterpenoids from Tripterygium wilfordii” (1999).
The source made the active and inactive calls. The rule behind the calls is not given here.

What was measured:
Format in all cases: functional
PBMC [1] = experiment: Immunosuppressive activity against human PBMC assessed as inhibition of LPS-induced TNFalpha production at 10 ug/ml after 24 hrs by ELISA
Method in brief: (§1)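 Heparinized whole blood from healthy volunteers, diluted to 30% in RPMI-1640 with penicillin/streptomycin, was mixed in equal volumes with LPS solution (3 µg/mL) and sample (3 mg/mL DMSO stock diluted 1:100; DMSO-only control). Incubated at 37 °C, 5% CO2. Supernatant cytokines measured by ELISA. Inhibition (%) = […] versus solvent control.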

PBMC [2] = experiment: Immunosuppressive activity against human PBMC assessed as inhibition of LPS-induced IL8 production at 10 ug/ml after 24 hrs by ELISA; method in brief: as §1
PBMC [3] = experiment: Immunosuppressive activity against human PBMC assessed as inhibition of LPS-induced IL1-beta production at 10 ug/ml after 24 hrs by ELISA; method in brief: as §1
PBMC [4] = experiment: Immunosuppressive activity against human PBMC assessed as inhibition of LPS-induced IL4 production at 10 ug/ml after 24 hrs by ELISA; method in brief: as §1
PBMC [5] = experiment: Immunosuppressive activity against human PBMC assessed as inhibition of LPS-induced IL2 production at 10 ug/ml after 24 hrs by ELISA; method in brief: as §1
PBMC [6] = experiment: Immunosuppressive activity against human PBMC assessed as inhibition of LPS-induced IFN-gamma production at 10 ug/ml after 24 hrs by ELISA; method in brief: as §1
PBMC [7] = experiment: Immunosuppressive activity against human PBMC assessed as inhibition of LPS-induced TNFalpha production at 0.3 ug/ml after 24 hrs by ELISA
PBMC [8] = experiment: Immunosuppressive activity against human PBMC assessed as inhibition of LPS-induced IL8 production at 0.3 ug/ml after 24 hrs by ELISA
PBMC [9] = experiment: Immunosuppressive activity against human PBMC assessed as inhibition of LPS-induced IL1-beta production at 0.3 ug/ml after 24 hrs by ELISA
PBMC [10] = experiment: Immunosuppressive activity against human PBMC assessed as inhibition of LPS-induced IL4 production at 0.3 ug/ml after 24 hrs by ELISA
PBMC [11] = experiment: Immunosuppressive activity against human PBMC assessed as inhibition of LPS-induced IL2 production at 0.3 ug/ml after 24 hrs by ELISA
PBMC [12] = experiment: Immunosuppressive activity against human PBMC assessed as inhibition of LPS-induced IFN-gamma production at 0.3 ug/ml after 24 hrs by ELISA

SMILES | inhibition at 10 µg/mL (PBMC [1]) [%] | inhibition at 10 µg/mL (PBMC [2]) [%] | inhibition at 10 µg/mL (PBMC [3]) [%] | inhibition at 10 µg/mL (PBMC [4]) [%] | inhibition at 10 µg/mL (PBMC [5]) [%] | inhibition at 10 µg/mL (PBMC [6]) [%] | Activity (PBMC [1]) | Activity (PBMC [2]) | Activity (PBMC [3]) | Activity (PBMC [4]) | Activity (PBMC [5]) | Activity (PBMC [6]) | other results
C=C[C@]1(C)CC[C@@H]2[C@@]3(C)CCC[C@@](C)(C(=O)O)[C@@H]3CC[C@@]2(C)O1 | 49.9 | 65.2 | 36.1 | 95.4 | 100 | 94 |  |  |  |  |  |  | 
CC(C)c1ccc2c(c1)CC[C@H]1[C@@](C)(CO)[C@@H](O)CC[C@]21C |  |  |  |  |  |  | inactive | inactive | inactive | inactive | inactive | inactive | 
C=C1C[C@H]2[C@@](C)(CO)C(=O)CC[C@]2(C)c2cc(O)c(C(C)C)cc21 [TRIPTOBENZENE M] | 7.5 | -29.1 | 13.5 | 40.1 | 55.6 | 54.1 |  |  |  |  |  |  | 
C[C@@]12CCC[C@@](C)(C(=O)O)[C@@H]1CC[C@@]13C[C@@H](CC[C@H]12)[C@@H](CO)C3 | 0 | 4.2 | -6.1 | 56.2 | 35 | 34 |  |  |  |  |  |  | 
CC(C)c1ccc2c(c1)C(=O)C[C@H]1[C@@](C)(CO)C(=O)CC[C@]21C [TRIPTOBENZENE N] | 13.3 | 15.4 | 37.9 | -52.2 | 64.5 | 42.3 |  |  |  |  |  |  | 
C[C@@]1(O)C[C@@]23CC[C@H]4[C@@]5(CCC[C@]4(C)C(=O)OC5)[C@@H]2CC[C@H]1C3 [TRIPTERIFORDIN] | 76.8 | 96.6 | 75.7 | 95.7 | 97.9 | 98.6 |  |  |  |  |  |  | 
C=C1C[C@H]2[C@@](C)(CO)C(=O)CC[C@]2(C)c2c(O)cc(C(C)C)c(OC)c21 |  |  |  |  |  |  | inactive | inactive | inactive | inactive | inactive | inactive | 
C[C@]12C=CC(=O)C=C1CC[C@@H]1[C@@H]2[C@@H](O)C[C@@]2(C)[C@H]1CC[C@]2(O)C(=O)CO [PREDNISOLONE] |  |  |  |  |  |  |  |  |  |  |  |  | inhibition at 0.3 µg/mL (PBMC [7]): 88.5%; inhibition at 0.3 µg/mL (PBMC [8]): 90.3%; inhibition at 0.3 µg/mL (PBMC [9]): 88.5%; inhibition at 0.3 µg/mL (PBMC [10]): 96.1%; inhibition at 0.3 µg/mL (PBMC [11]): 93.9%; inhibition at 0.3 µg/mL (PBMC [12]): 95.4%
C=C1C[C@H]2[C@@](C)(CO)[C@@H](O)CC[C@]2(C)C2=C1C(=O)C(C(C)C)=CC2=O [TRIPTOQUINONE C] | -29.5 | -24.6 | 16.4 | 66.4 | 64 | 89 |  |  |  |  |  |  | 
C[C@@]12CCC[C@@](C)(C(=O)O)[C@@H]1CC[C@@]13C[C@@H](CC[C@H]12)[C@](C)(O)C3 |  |  |  |  |  |  | inactive | inactive | inactive | inactive | inactive | inactive | 
